Measured values taken from ChEMBL document CHEMBL1145831 (J Med Chem, 2003).

Columns and labels:
[1] = system: CCRF-CEM; experiment: In vitro growth inhibitory activity in the human CCRF-CEM leukemia cell line.; format: functional, cell-based
In short: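 CCRF-CEM human leukemia cells in log phase, 4.8 × 10⁴ cells per 2 mL well. Medium was RPMI-1640 with 10% dialyzed FBS and 25 mM HEPES. Compounds were serially diluted 1:3 in DMSO and added to duplicate wells, with DMSO-only controls, at 0.5% final DMSO. Cells were exposed 72 h at 37 °C in humidified 5% CO₂, then counted. IC50 in nM.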

[2] = system: Mus musculus; experiment: Log cell kill of tumor bearing mice on a schedule of 10-14 days and at a total dose of 41 mg/kg; format: functional, organism-based; set-up: dose 41 mg/kg
In short: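 Panc-03 murine pancreatic adenocarcinoma in mice. Aqueous dosing solutions were prepared from stocks and injected within 20 min; chlorohydrins were acidified with 0.05% citric acid. Log cell kill was calculated from tumor growth delay, the difference in days between treated and control animals to reach 1000 mg tumor weight.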

[3] = system: Mus musculus; experiment: Ratio of the median tumor weight in the treatment group over the median tumor weight in the control group on a schedule of 10-14 days and at a total dose of 41 mg/kg; format: functional
In short: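 Mice bearing the drug-sensitive murine pancreatic adenocarcinoma Panc-03. Dosing solutions were made in water from stock solutions and injected within 20 min of preparation; chlorohydrins were acidified with 0.05% citric acid. T/C (%) = median tumor weight of the treated group ÷ median tumor weight of controls × 100, calculated when control median tumor weight reached 1 g.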

[4] = system: Mus musculus; experiment: In vivo antitumor activity against murine pancreatic adenocarcinoma and measured as number of deaths on a schedule of 10-14 days and at a total dose of 41 mg/kg; format: ADME, organism-based; set-up: dose 41 mg/kg
In short: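 Mice bearing drug-sensitive murine pancreatic adenocarcinoma Panc-03 were dosed on the listed days at the listed total doses. Dosing solutions were made in water from stock solutions and injected within 20 min. Chlorohydrin solutions were acidified with 0.05% citric acid. Tolerance was recorded as body weight loss and number of deaths.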

[5] = system: Mus musculus; experiment: In vivo antitumor activity against murine pancreatic adenocarcinoma and measured as % weight loss on a schedule of 10-14 days and at a total dose of 41 mg/kg; format: functional
In short: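 Body weight loss was tracked in mice implanted with the Panc-03 murine pancreatic adenocarcinoma. Injections were given within 20 min of aqueous preparation from stock solutions, with chlorohydrins acidified using 0.05% citric acid.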

| Structure (SMILES) | IC50 [1] | further results |
| --- | --- | --- |
| COc1ccc(C[C@H]2NC(=O)/C=C/C[C@@H]([C@H](C)/C=C/c3csc(C)n3)OC(=O)[C@H](CC(C)C)OC(=O)C(C)(C)CNC2=O)cc1Cl | 460 nM |  |
| CCN(CC)Cc1ccc([C@H](Cl)[C@H](O)[C@@H](C)[C@@H]2C/C=C/C(=O)N[C@H](Cc3ccc(OC)c(Cl)c3)C(=O)NCC(C)(C)C(=O)O[C@@H](CC(C)C)C(=O)O2)cc1 | 0.005 nM |  |
| COc1ccc(C[C@H]2NC(=O)/C=C/C[C@@H]([C@H](C)[C@@H](O)[C@@H](Cl)c3ccc(C)c(C)c3)OC(=O)[C@H](CC(C)C)OC(=O)C(C)(C)CNC2=O)cc1Cl | 0.6 nM |  |
| COc1ccc(C[C@H]2NC(=O)/C=C/C[C@@H]([C@H](C)[C@H]3O[C@@H]3c3ccc(C)c(C)c3)OC(=O)[C@H](CC(C)C)OC(=O)C(C)(C)CNC2=O)cc1Cl | 0.05 nM |  |
| COc1ccc(C[C@H]2NC(=O)/C=C/C[C@@H]([C@H](C)[C@@H](O)[C@@H](Cl)c3ccc(CNC(=O)CN(C)C(=O)OC(C)(C)C)cc3)OC(=O)[C@H](CC(C)C)OC(=O)C(C)(C)CNC2=O)cc1Cl | 0.02 nM |  |
| COc1ccc([C@H]2O[C@@H]2[C@@H](C)[C@@H]2C/C=C/C(=O)N[C@H](Cc3ccc(OC)c(Cl)c3)C(=O)NCC(C)(C)C(=O)O[C@@H](CC(C)C)C(=O)O2)cc1 | 0.28 nM |  |
| CC(=O)O[C@H]1C(=O)[C@@]2(C)[C@H]([C@H](OC(=O)c3ccccc3)[C@]3(O)C[C@H](OC(=O)[C@H](O)[C@@H](NC(=O)c4ccccc4)c4ccccc4)C(C)=C1C3(C)C)[C@]1(OC(C)=O)CO[C@@H]1C[C@@H]2O [PACLITAXEL] |  | Log kill [2]: 4.2; T/C [3]: 0%; Death [4]: 0; Weight loss [5]: -5% |
